Where two headings read alike, the source gives them in different places.
Tests used:
[1] = system: MCF-7 human breast cancer cells; assay: In vitro cytotoxicity, MTT assay; type: cell-based; details: read-out: mean IC50
Method in brief: (§1)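 Cells kept in phenol red-free DMEM with 10% FBS, L-glutamine and antibiotics at 37 °C, 5% CO2, then seeded in 96-well plates. They were exposed to a range of test compound concentrations (free drug in DMSO or micellar formulations) for 24, 48 or 72 h. Next, 0.5 mg/mL MTT for 2 h, absorbance read at 550 nm. Viability expressed as % of untreated control wells.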

[2] = system: MDA-MB-231 human breast cancer cells; assay: In vitro cytotoxicity, MTT assay; type: cell-based; details: read-out: mean IC50
Method in brief: as §1

[3] = low solubility and low permeability; cited from earlier work
[4] = target: T1, bovine serum albumin (BSA) (Bos taurus, UniProt P02769); assay: Protein adsorption to micelles: incubation with BSA, DLS and TEM; type: physicochemical
Method in brief: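 Drug-loaded micelles were incubated with 45 mg/mL bovine serum albumin in 0.01 M PBS (pH 7.4) at 37 °C for 8 h, with BSA alone and micelles alone incubated in PBS as controls. Hydrodynamic size and polydispersity were read by DLS (n = 3, mean ± SD). For TEM, samples settled 20 s on carbon-coated grids and were negatively stained with 2% phosphotungstic acid in PBS, pH 7.0.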

[5] = target: T1, bovine serum albumin (BSA); details: ref Liu et al., 2005; cited from earlier work

T1 sequence (P02769 25-607): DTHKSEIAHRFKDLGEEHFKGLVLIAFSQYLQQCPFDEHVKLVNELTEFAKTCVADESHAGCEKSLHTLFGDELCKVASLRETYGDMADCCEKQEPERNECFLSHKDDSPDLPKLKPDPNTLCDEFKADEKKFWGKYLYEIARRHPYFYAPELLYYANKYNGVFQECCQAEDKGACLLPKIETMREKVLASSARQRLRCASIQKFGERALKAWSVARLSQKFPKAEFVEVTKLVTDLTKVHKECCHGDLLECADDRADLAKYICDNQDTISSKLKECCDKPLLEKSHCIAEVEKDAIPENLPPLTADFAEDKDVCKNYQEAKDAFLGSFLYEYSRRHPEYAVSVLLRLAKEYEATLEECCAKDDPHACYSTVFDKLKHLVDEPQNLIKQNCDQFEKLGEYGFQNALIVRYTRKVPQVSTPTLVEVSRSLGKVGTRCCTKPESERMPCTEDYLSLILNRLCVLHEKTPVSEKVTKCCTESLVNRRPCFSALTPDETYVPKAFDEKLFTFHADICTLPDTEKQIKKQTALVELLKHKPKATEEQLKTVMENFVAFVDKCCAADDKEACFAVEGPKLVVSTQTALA

## CC(=O)O[C@H]1C(=O)[C@@]2(C)[C@H]([C@H](OC(=O)c3ccccc3)[C@]3(O)C[C@H](OC(=O)[C@H](O)[C@@H](NC(=O)c4ccccc4)c4ccccc4)C(C)=C1C3(C)C)[C@]1(OC(C)=O)CO[C@@H]1C[C@@H]2O [Free PTX (in DMSO), Paclitaxel]
[1]; MCF7, 24 h
  IC50: > 1000 nM
[1]; MCF7, 48 h
  IC50: 384 nM
[1]; MCF7, 72 h
  IC50: 297 nM
[2]; MDA-MB-231, 24 h
  IC50: 21.6 nM
[2]; MDA-MB-231, 48 h
  IC50: 10.8 nM
[2]; MDA-MB-231, 72 h
  IC50: 9.7 nM
[3]
  biopharmaceutical classification system (BCS) class: class IV

## bovine serum albumin [BSA]
[4]; 8-h incubation at 37 °C in 0.01 M PBS pH 7.4, sample alone
  Size (hydrodynamic): 8.2 ± 0.1 nm
[4]; 8-h incubation at 37 °C in PBS, sample alone
  Polydispersity: 0.236 ± 0.019
[5]
  hydrodynamic diameter: 7.9 ± 0.4 nm
